Experimental data taken from ChEMBL document CHEMBL1146609, “Synthesis of water-soluble prodrugs of BMS-191011: a maxi-K channel opener targeted for post-stroke neuroprotection” (Bioorg Med Chem Lett, 2003).
Converted amounts (≈) assume the structure as drawn. “And” between values parts separate entries of the source, which are not always exact repeats. Equal values may be shown once. Each block holds one molecule with its values, some of them ahead of it.

Columns and labels:
Rattus norvegicus [1] = organism: Rattus norvegicus; assay: Percentage converted to BMS-191011 after 30 min incubation in rat plasma at 37 degree C; assay type: ADME, organism-based; details: 0.5 h
Procedure, shortened: (§1)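 Prodrug was incubated in rat plasma for 30 min at 37 °C. The percentage converted to the parent BMS-191011 was then determined.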

[2] = […] expressed as percentage of compound remains at 24 hr in PEG400/Water, 1:1; assay type: ADME, organism-based; details: read-out: Prodrug remains
Procedure, shortened: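 Chemical stability in PEG400/water (1:1) solution, given as the percentage of prodrug remaining after 24 h.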

Rattus norvegicus [3] = organism: Rattus norvegicus; assay: Percentage converted to BMS-191011 after 30 min incubation in rat plasma at 37 degree C; Converted to an unknown compound; assay type: ADME, organism-based; details: 0.5 h; procedure, shortened: as §1
[4] = Solubility in water at 4.2 pH; assay type: physicochemical; details: pH 4.2, read-out: S
Procedure, shortened: (§2)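 Aqueous solubility (mg/mL), measured with the pH of the resulting solution recorded.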

Rattus norvegicus [5] = organism: Rattus norvegicus; assay: […] expressed as percentage of compound remains at 24 hr in PEG400/Water, 1:1; Not stable; assay type: ADME, organism-based
[6] = Solubility in water at 8.4 pH; assay type: physicochemical; details: pH 8.4
[7] = Solubility in water at 7.0 pH; assay type: physicochemical; details: pH 7, read-out: S
[8] = t1/2 (apparent elimination)of the compound was determined; assay type: ADME, organism-based; details: rat, in vivo
Procedure, shortened: (§3)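 Male SD rats (N=3) given prodrug by IV infusion at 1.7 mg/kg (equivalent to 1 mg/kg parent), vehicle PEG-400/water 1:1. Blood samples were mixed at once with an equal volume of water, quenched with four volumes of acetonitrile and stored at -20 °C. Prodrug and parent were measured by two separate LC/MS/MS assays. Mean ±SD.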

[9] = Area under curve was determined; assay type: ADME, organism-based; details: rat, in vivo; procedure, shortened: as §3
[10] = Solubility in deionized water; assay type: physicochemical; details: read-out: S
Procedure, shortened: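 Solubility of the prodrug (mg/mL) in deionized water.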

[11] = Solubility in water at 2.4 pH; assay type: physicochemical; details: pH 2.4, read-out: S
[12] = Solubility in water at 7.5 pH; assay type: physicochemical; details: pH 7.5, read-out: S
[13] = Solubility in water at 7.2 pH; assay type: physicochemical; details: pH 7.2, read-out: S; procedure, shortened: as §2
[14] = Solubility in water at 5.5 pH; assay type: physicochemical; details: pH 5.5, read-out: S; procedure, shortened: as §2
Rattus norvegicus [15] = assay: Percent reduction of neocortical infract volume in 28 rats after IV administration (2h post MCA) at a dose of […]; assay type: functional
Procedure, shortened: (§4)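 Rat MCA occlusion model. Neocortical infarct volume was compared with vehicle controls (2% DMSO/98% propylene glycol) in the same study. Statistics by ANOVA with Dunnett's t-test, p<0.05; 28–29 animals per group.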

[16] = Volume distribution was determined; assay type: ADME, organism-based; details: rat, in vivo; read-out: Vdss; procedure, shortened: as §3
Rattus norvegicus [17] = assay: Percent reduction of neocortical infract volume in 29 rats after IV administration (2h post MCA)at a dose of […]; assay type: functional; procedure, shortened: as §4
Rattus norvegicus [18] = assay: Percent reduction of neocortical infract volume in 28 rats after IV administration (2h post MCA)at a dose of […]; assay type: functional; procedure, shortened: as §4
[19] = Plasma clearance was determined; assay type: ADME, organism-based; details: rat; procedure, shortened: as §3

SMILES: CS(=O)(=O)[O-].C[N+](C)(C)CCOC(=O)Oc1ccc(Cl)cc1Cn1nc(-c2ccc(C(F)(F)F)cc2)oc1=O
Conversion (Rattus norvegicus [1]): 100% | remaining at 24 h [2]: 72%

SMILES: CS(=O)(=O)[O-].C[N+](C)(C)CC(=O)OCOc1ccc(Cl)cc1Cn1nc(-c2ccc(C(F)(F)F)cc2)oc1=O
Conversion (Rattus norvegicus [3]): Converted to an unknown compound | solubility [4]: 4.5 mg/mL

Prodrug remains (Rattus norvegicus [5]): Not stable | solubility [6]: > 16 mg/mL | solubility [7]: 6.1 mg/mL (≈ 12.7 mM)
SMILES: O=c1oc(-c2ccc(C(F)(F)F)cc2)nn1Cc1cc(Cl)ccc1OCOP(=O)(O)O

half-life [8]: 1.2 h | AUC [9]: 0.0524 µg·h/mL
SMILES: O=c1oc(-c2ccc(C(F)(F)F)cc2)nn1Cc1cc(Cl)ccc1O

SMILES: CS(=O)(=O)[O-].C[N+](C)(C)CC(=O)c1ccc(Cl)cc1Cn1nc(-c2ccc(C(F)(F)F)cc2)oc1=O
remaining at 24 h [2]: > 90%

SMILES: CS(=O)(=O)[O-].C[N+](C)(C)CCCC(=O)Oc1ccc(Cl)cc1Cn1nc(-c2ccc(C(F)(F)F)cc2)oc1=O
solubility [10]: > 4 mg/mL | Conversion (Rattus norvegicus [1]): 95% | remaining at 24 h [2]: > 90%

solubility [11]: 0.055 mg/mL (≈ 0.105 mM) | Prodrug remains (Rattus norvegicus [5]): Not stable | solubility [12]: 0.004 mg/mL (≈ 0.00762 mM)
SMILES: O=C(OCOP(=O)(O)O)Oc1ccc(Cl)cc1Cn1nc(-c2ccc(C(F)(F)F)cc2)oc1=O

SMILES: O=c1oc(-c2ccc(C(F)(F)F)cc2)nn1Cc1cc(Cl)ccc1OP(=O)(O)O
solubility [13]: 14.6 mg/mL (≈ 32.4 mM) | solubility [14]: 4.9 mg/mL (≈ 10.9 mM) | Conversion (Rattus norvegicus [1]): 0%

SMILES: CS(=O)(=O)[O-].C[N+](C)(C)CCC(=O)Oc1ccc(Cl)cc1Cn1nc(-c2ccc(C(F)(F)F)cc2)oc1=O
solubility [10]: > 4 mg/mL | Conversion (Rattus norvegicus [1]): 100% | remaining at 24 h [2]: > 90%

SMILES: CS(=O)(=O)[O-].C[N+](C)(C)CCCC(=O)OCOc1ccc(Cl)cc1Cn1nc(-c2ccc(C(F)(F)F)cc2)oc1=O
Reduction (Rattus norvegicus [15]): -13% | Vd [16]: 2.6 L/kg | half-life [8]: 2.7 h | Reduction (Rattus norvegicus [17]): -16% | Reduction (Rattus norvegicus [18]): -14% and -12% and -17% | solubility [10]: > 25 mg/mL | clearance [19]: 1.37 L/h/kg | Conversion (Rattus norvegicus [1]): > 80% | remaining at 24 h [2]: > 97% | AUC [9]: 1.26 µg·h/mL
